Series [1] is described as follows: Inhibition of beta-lactamase VIM-2 (unknown origin) expressed in Escherichia coli LZ2310 assessed as potentiation of cefoxitin antibacterial activity by measuring cefoxitin induced diameter of inhibition zone at 80 uM incubated for 18 hrs by disk diffusion method (reference value: 14 mm). The procedure, abridged:
(§1)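 Efflux-deficient E. coli LZ2310 (NorE, MdfA, AcrA knocked out) carrying pLB-II with the cloned MBL gene. Mueller-Hinton, CLSI disk diffusion; antibiotic disks (30 µg cefoxitin for VIM-2, 10 µg ampicillin for VIM-4, 30 µg ceftazidime for NDM-1/IMP-1) loaded with inhibitor in DMSO (≤15 µL). Zone diameter after 18 h, 35 ± 1 °C; DMSO and 220 µg EDTA controls. Triplicate.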

Series [2] in a line: Inhibition of beta-lactamase CphA (unknown origin) expressed in Escherichia coli BL21(DE3) using imipenem as substrate by measuring substrate hydrolysis at 100 uM by spectrophotometric analysis. The procedure, abridged: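 Enzyme 0.2–0.8 nM in 15 mM cacodylate pH 6.5, no added zinc, pre-incubated 30 min at 21 °C with inhibitor (100 μM screen). Imipenem substrate added from 10 mM stock; hydrolysis at 300 nm, 30 °C. Residual activity vs three uninhibited samples; Ki (1–100 μM inhibitor) by Hanes linearization, competitive model. Triplicate.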

Series [3] is described as follows: Inhibition of beta-lactamase IMP-1 (unknown origin) expressed in Escherichia coli BL21(DE3) using imipenem as substrate by measuring substrate hydrolysis at 100 uM by spectrophotometric analysis. Put shortly:
(§2)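 Purified enzyme (overproduced in E. coli BL21(DE3), pET-9a; ion-exchange and gel filtration), 1-70 nM final. Reporter substrate 150 μM imipenem, read at 300 nm, 30 °C, 50 mM HEPES pH 7.5. Single-point screen at 100 or 200 μM; Ki from v0/vi vs [I] (0.5–1,000 μM final) assuming competitive inhibition, or Dixon plot. Triplicate.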

Series [4] in a line: Inhibition of beta-lactamase VIM-2 (unknown origin) expressed in Escherichia coli XL-1 assessed as potentiation of cefoxitin antibacterial activity by measuring cefoxitin induced diameter of inhibition zone at 80 uM incubated for 18 hrs by disk diffusion method (reference value: 8 mm). Put shortly: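 Wild-type efflux E. coli XL-1 Blue transformed with pLB-II-VIM-2. Mueller-Hinton disk diffusion per CLSI, 30 µg cefoxitin disks loaded with inhibitor dissolved in DMSO (≤15 µL). Growth-inhibition zone measured after 18 h at 35 ± 1 °C; DMSO negative and 220 µg EDTA positive controls. Triplicate.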

A short description of series [5]: Inhibition of beta-lactamase NDM1 (unknown origin) expressed in Escherichia coli BL21(DE3) using cefotaxime/nitrocefin as substrate by measuring substrate hydrolysis at 50 uM by spectrophotometric analysis.
Series [6] is described as follows: Inhibition of beta-lactamase VIM2 (unknown origin) expressed in Escherichia coli BL21(DE3) using imipenem as substrate by measuring substrate hydrolysis by spectrophotometric analysis. Put shortly:
as §2

Series [7] can be described thus: Inhibition of beta-lactamase VIM4 (unknown origin) expressed in Escherichia coli BL21(DE3) using imipenem as substrate by measuring substrate hydrolysis at 100 uM by spectrophotometric analysis. The procedure, abridged:
as §2

A short description of series [8]: Inhibition of beta-lactamase L1 (unknown origin) expressed in Escherichia coli BL21(DE3) using nitrocefin as substrate by measuring substrate hydrolysis at 100 uM preincubated for 30 mins by spectrophotometric analysis. The procedure, abridged: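 Enzyme 0.2–0.8 nM in 25 mM HEPES pH 7.5 with 50 μM ZnCl2 final, pre-incubated 30 min at 21 °C with inhibitor (100 μM screen). Nitrocefin 100 μM final, read at 482 nm, 30 °C. Residual activity vs three uninhibited samples; Ki (1–100 μM inhibitor) from Hanes linearization, competitive model. Triplicate.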

The nature of series [9]: Inhibition of beta-lactamase IMP-1 (unknown origin) expressed in Escherichia coli BL21(DE3) using imipenem as substrate by measuring substrate hydrolysis at 200 uM by spectrophotometric analysis. The procedure, abridged:
as §2

Series [10] can be described thus: Inhibition of beta-lactamase NDM-1 (unknown origin) expressed in Escherichia coli LZ2310 assessed as potentiation of ceftazidime antibacterial activity by measuring ceftazidime induced diameter of inhibition zone at 80 uM incubated for 18 hrs by disk diffusion method (reference value: 15 mm). Put shortly: as §1
Series [11] is described as follows: Inhibition of beta-lactamase NDM1 (unknown origin) expressed in Escherichia coli BL21(DE3) using cefotaxime/nitrocefin as substrate by measuring substrate hydrolysis by spectrophotometric analysis. Put shortly: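 His-tagged enzyme from E. coli BL21(DE3) pET-15b, affinity-purified, 1-70 nM final. Reporter substrate 120 μM cefotaxime (260 nm) or 100 μM nitrocefin (482 nm), 30 °C, 50 mM HEPES pH 7.5. Inhibitor 0.5–1,000 μM final; competitive Ki from v0/vi vs [I] slope or Dixon plot. Triplicate.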

Series [12] is described as follows: Inhibition of beta-lactamase VIM2 (unknown origin) expressed in Escherichia coli BL21(DE3) using imipenem as substrate by measuring substrate hydrolysis at 100 uM by spectrophotometric analysis. Put shortly:
as §2

Series [13] can be described thus: Inhibition of beta-lactamase VIM4 (unknown origin) expressed in Escherichia coli BL21(DE3) using imipenem as substrate by measuring substrate hydrolysis by spectrophotometric analysis. The procedure, abridged: as §2
Series [14] deals with Escherichia coli. The experiment in a line: Synergistic antibacterial activity against NDM-1 producing Escherichia coli assessed as MIC of imipenem at 32 ug/ml by broth microdilution method. Format: functional. The following applies: dose 32 µg/ml.
For series [15], the system named is Escherichia coli. Description: Synergistic antibacterial activity against NDM-1 producing Escherichia coli assessed as MIC of meropenem at 32 ug/ml by broth microdilution method. Format: functional. The note with it: dose 32 µg/ml.
The subject of series [16] is Escherichia coli. Description: Synergistic antibacterial activity against NDM-1 producing Escherichia coli assessed as MIC of ceftazidime at 32 ug/ml by broth microdilution method. The series is classed as functional. The note with it: dose 32 µg/ml.
Series [17] relates to Escherichia coli. The experiment in a line: Synergistic antibacterial activity against NDM-1 producing Escherichia coli assessed ass MIC of ceftazidime/avibactam at 32 ug/ml by broth microdilution method. Format: functional. The note with it: dose 32 µg/ml. The procedure, abridged:
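MIC of ceftazidime-avibactam (avibactam fixed at 4 µg/mL) by CLSI broth microdilution in Mueller-Hinton broth. Used the NDM-1-producing multidrug-resistant E. coli clinical isolate SI-001M at 5 × 10⁴ CFU/well, with and without inhibitor at a fixed 32 µg/ml. No colistin added. Triplicate determinations.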

The subject of series [18] is Escherichia coli. Description: Antibacterial activity against NDM-1 producing Escherichia coli in presence of colistin by broth microdilution method. The series is classed as functional.
The test system of series [19] is HeLa. The experiment in a line: Cytotoxicity in human HeLa cells assessed as cell lysis upto 250 uM incubated for 72 hrs by membrane integrity assay. The series is classed as cell-based.
The test system of a further series is HUVEC. The experiment in a line: Cytotoxicity in human HUVEC cells assessed as reduction in cell viability upto 100 uM incubated for 72 hrs by MTT assay. Format: cell-based.
Series [20] in a line: Inhibition of beta-lactamase L1 (unknown origin) expressed in Escherichia coli BL21(DE3) using nitrocefin as substrate by measuring substrate hydrolysis at 200 uM preincubated for 30 mins by spectrophotometric analysis.
A short description of series [21]: Inhibition of beta-lactamase VIM2 (unknown origin) expressed in Escherichia coli BL21(DE3) using imipenem as substrate by measuring substrate hydrolysis at 200 uM by spectrophotometric analysis. The procedure, abridged:
as §2

Series [22] deals with Escherichia coli. Description: Synergistic antibacterial activity against NDM-1 producing Escherichia coli assessed as MIC of imipenem at 32 ug/ml in presence of colistin by broth microdilution method. Format: functional. The note with it: dose 32 µg/ml.
In series [23] the test system is Escherichia coli. The experiment in a line: Synergistic antibacterial activity against NDM-1 producing Escherichia coli assessed as MIC of meropenem at 32 ug/ml in presence of colistin by broth microdilution method. Format: functional. The note with it: dose 32 µg/ml. The procedure, abridged:
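Broth microdilution per CLSI in Mueller-Hinton broth against a multidrug-resistant NDM-1-producing E. coli clinical isolate (SI-001M), inoculum 5 × 10⁴ CFU/well. […] Run in triplicate.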

Series [24] deals with Escherichia coli. Description: Synergistic antibacterial activity against NDM-1 producing Escherichia coli assessed as MIC of ceftazidime at 32 ug/ml in presence of colistin by broth microdilution method. Format: functional. The note with it: dose 32 µg/ml.
The test system of series [25] is Escherichia coli. The experiment in a line: Synergistic antibacterial activity against NDM-1 producing Escherichia coli assessed ass MIC of ceftazidime/avibactam at 32 ug/ml in presence of colistin by broth microdilution method. The series is classed as functional. The following applies: dose 32 µg/ml.
Series [26] concerns HeLa. The experiment in a line: Cytotoxicity in human HeLa cells assessed as reduction in cell viability upto 250 uM incubated for 72 hrs by MTT assay. The series is classed as cell-based.

pKi: −log10 of the molar value. Calls of active or inactive are those of the source. No cut-off for these calls is given here.

These results are taken from ChEMBL document CHEMBL4706580, “4-Amino-1,2,4-triazole-3-thione-derived Schiff bases as metallo-β-lactamase inhibitors” (Eur J Med Chem, 2020).

As to `Cc1ccccc1-c1n[nH]c(=S)n1/N=C/c1cccc(O)c1O`, the inhibition zone (IZ) in [1] was 18 mm; in series [4] it was 15 mm. In addition, the inhibition in series [2] came out at 68%; in [3], 63%; in [5], 39%; in [7] it was 65%; in [8] it was 55%. In [6], the pKi is 5.28.

Turning to `Oc1ccc(/C=N/n2c(-c3ccc(-c4ccccc4)cc3)n[nH]c2=S)c(O)c1`, the inhibition zone (IZ) in series [1] stood at 14 mm; in series [10], 15 mm. The inhibition result in [9], in series [3], in [12], in series [8], in [20] and in series [21] was “inactive” each time. The pKi was 5.74 in series [11] and 5.70 in series [13]. The MIC in the series with Escherichia coli [14] was 8 µg/mL; with Escherichia coli [15], 16 µg/mL; in the series on Escherichia coli [16], more than 256 µg/mL; with Escherichia coli [17], more than 256 µg/mL; in the series on Escherichia coli [18], more than 256 µg/mL; in the series with Escherichia coli [22], 4 µg/mL. In addition, the MIC with Escherichia coli [23] was 8 µg/mL; with Escherichia coli [24], more than 256 µg/mL; with Escherichia coli [25] it was 4 µg/mL. Also, the Activity result in the series with HeLa [19], in the series on HUVEC and in the series on HeLa [26] was “Non-Toxic” each time.
